Key:
[1] = Inhibition of rat alpha-amylase using amylose as substrate by colorimetric analysis
[2] = target: Lactase/phlorizin hydrolase (Rattus norvegicus, UniProt Q02401); experiment: Inhibition of rat intestinal lactase using lactose as substrate by colorimetric analysis
[3] = Inhibition of Saccharomyces cerevisiae alpha-glucosidase using 4-nitrophenyl alpha D-glucopyranoside as substrate assessed as release of 4-nitrophenol incubated for 5 mins prior to substrate addition measured after 10 mins
Outline: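 Yeast α-glucosidase assayed at 37 °C with 4-nitrophenyl α-D-glucopyranoside as substrate in 10 mM sodium phosphate buffer, pH 7.28. […] Absorbance rise at 400 nm compared with a DMSO control; IC50 read graphically from percent activity versus log concentration.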

[4] = target: Maltase-glucoamylase, intestinal (Rattus norvegicus); experiment: Inhibition of rat intestinal maltase using maltose as substrate by colorimetric analysis

Chain of Lactase/phlorizin hydrolase (Q02401 868-1928 limits assumed): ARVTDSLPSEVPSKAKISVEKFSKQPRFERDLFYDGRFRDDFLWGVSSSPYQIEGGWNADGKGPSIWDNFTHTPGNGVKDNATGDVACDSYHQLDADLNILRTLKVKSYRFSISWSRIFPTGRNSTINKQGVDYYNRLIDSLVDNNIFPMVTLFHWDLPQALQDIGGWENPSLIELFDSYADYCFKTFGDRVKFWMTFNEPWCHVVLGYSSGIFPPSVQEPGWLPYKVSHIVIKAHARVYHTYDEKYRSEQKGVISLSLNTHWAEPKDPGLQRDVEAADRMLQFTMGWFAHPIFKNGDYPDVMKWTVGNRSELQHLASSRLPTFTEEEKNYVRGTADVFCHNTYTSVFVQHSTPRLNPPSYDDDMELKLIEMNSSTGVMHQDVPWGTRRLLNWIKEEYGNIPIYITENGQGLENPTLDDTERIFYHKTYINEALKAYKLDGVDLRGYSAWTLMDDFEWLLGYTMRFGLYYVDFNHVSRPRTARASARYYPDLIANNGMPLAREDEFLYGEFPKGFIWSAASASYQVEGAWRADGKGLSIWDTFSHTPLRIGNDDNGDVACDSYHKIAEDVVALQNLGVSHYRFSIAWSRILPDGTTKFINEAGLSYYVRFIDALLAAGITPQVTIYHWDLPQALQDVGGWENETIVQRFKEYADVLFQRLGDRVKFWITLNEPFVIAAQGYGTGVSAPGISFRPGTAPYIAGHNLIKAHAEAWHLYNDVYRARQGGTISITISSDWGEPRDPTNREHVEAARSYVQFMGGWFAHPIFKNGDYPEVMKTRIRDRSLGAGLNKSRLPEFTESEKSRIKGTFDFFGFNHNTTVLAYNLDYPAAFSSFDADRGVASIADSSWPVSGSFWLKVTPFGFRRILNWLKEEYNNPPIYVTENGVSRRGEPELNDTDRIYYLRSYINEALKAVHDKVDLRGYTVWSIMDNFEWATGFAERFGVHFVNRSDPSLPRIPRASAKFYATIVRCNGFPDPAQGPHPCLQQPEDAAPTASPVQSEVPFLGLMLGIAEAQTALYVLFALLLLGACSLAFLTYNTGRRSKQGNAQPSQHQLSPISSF

IC50 [1]	IC50 [2]	IC50 [3]	IC50 [4]	Structure (SMILES)
> 200 µM	199 µM	66.5 µM	–	Cc1ccc(S(=O)(=O)Nc2ccc3c(c2)C(=O)N(Cc2ccc(C#N)cc2)C3=O)cc1
> 200 µM	> 200 µM	88.4 µM	–	Cc1ccc(S(=O)(=O)Nc2ccc3c(c2)C(=O)N(CCCBr)C3=O)cc1
> 200 µM	172 µM	42.7 µM	–	Cc1ccc(S(=O)(=O)Nc2ccc3c(c2)C(=O)N(Cc2ccc(F)cc2)C3=O)cc1
> 200 µM	170 µM	47.3 µM	–	Cc1ccc(S(=O)(=O)Nc2ccc3c(c2)C(=O)N(CCOc2ccccc2)C3=O)cc1
> 200 µM	> 200 µM	54.2 µM	> 200 µM	Cc1ccc(S(=O)(=O)Nc2ccc3c(c2)C(=O)N(Cc2ccccc2)C3=O)cc1
8.65 µM	167 µM	235 µM	–	C[C@H]1O[C@H](O[C@H]2[C@H](O)[C@@H](O)[C@@H](O[C@H]3[C@H](O)[C@@H](O)C(O)O[C@@H]3CO)O[C@@H]2CO)[C@H](O)[C@@H](O)[C@@H]1N[C@H]1C=C(CO)[C@@H](O)[C@H](O)[C@H]1O (stereo not given in full) [ACARBOSE]
> 200 µM	> 200 µM	138 µM	144 µM	Nc1ccc2c(c1)C(=O)N(CCNc1ccccc1)C2=O
> 200 µM	155 µM	32.6 µM	188 µM	Cc1ccc(S(=O)(=O)Nc2ccc3c(c2)C(=O)N(Cc2ccc(Cl)cc2)C3=O)cc1
> 200 µM	> 200 µM	52.1 µM	–	Cc1ccc(S(=O)(=O)Nc2ccc3c(c2)C(=O)N(N2CCOCC2)C3=O)cc1
> 200 µM	> 200 µM	69.7 µM	> 200 µM	Cc1ccc(S(=O)(=O)Nc2ccc3c(c2)C(=O)N(CCCCBr)C3=O)cc1
> 200 µM	180 µM	40.8 µM	195 µM	Cc1ccc(S(=O)(=O)Nc2ccc3c(c2)C(=O)N(Cc2ccccc2F)C3=O)cc1
> 200 µM	84.1 µM	60.3 µM	–	Cc1ccc(S(=O)(=O)Nc2ccc3c(c2)C(=O)N(Cc2ccc(C(N)=O)cc2)C3=O)cc1
> 200 µM	177 µM	58.5 µM	99.6 µM	Cc1ccc(S(=O)(=O)Nc2ccc3c(c2)C(=O)N(CCNc2ccccc2)C3=O)cc1
> 200 µM	111 µM	28.7 µM	55.6 µM	Cc1ccc(S(=O)(=O)Nc2ccc3c(c2)C(=O)N(CCOc2cccc(O)c2)C3=O)cc1
> 200 µM	> 200 µM	> 200 µM	184 µM	O=C1c2ccccc2C(=O)N1CCNc1ccccc1
> 200 µM	101 µM	28.7 µM	122 µM	Cc1ccc(S(=O)(=O)Nc2ccc3c(c2)C(=O)N(Cc2ccc(Cl)c(Cl)c2)C3=O)cc1
> 200 µM	164 µM	72.6 µM	–	Cc1ccc(S(=O)(=O)Nc2ccc3c(c2)C(=O)N(Cc2ccc(O)c(O)c2)C3=O)cc1
> 200 µM	> 200 µM	68.9 µM	111 µM	O=C1c2ccc([N+](=O)[O-])cc2C(=O)N1CCNc1ccccc1
> 200 µM	100 µM	25.5 µM	47.7 µM	Cc1ccc(S(=O)(=O)Nc2ccc3c(c2)C(=O)N(CCOc2ccc(O)cc2)C3=O)cc1
> 200 µM	> 200 µM	94.2 µM	> 200 µM	Cc1ccc(S(=O)(=O)Nc2ccc3c(c2)C(=O)N(CCBr)C3=O)cc1
> 200 µM	> 200 µM	> 200 µM	> 200 µM	Cc1ccc(S(=O)(=O)Nc2ccc3c(c2)C(=O)N(C)C3=O)cc1
> 200 µM	66.6 µM	44.5 µM	28.8 µM	Cc1ccc(S(=O)(=O)Nc2ccc3c(c2)C(=O)N(CCNc2ccc(O)c(O)c2)C3=O)cc1

Source: ChEMBL document CHEMBL2346551, “A new series of N2-substituted-5-(p-toluenesulfonylamino)phthalimide analogues as α-glucosidase inhibitors” (Bioorg Med Chem Lett, 2013)
